Results from ChEMBL document CHEMBL5674889, “Enhanced JunD/RSK3 signalling due to loss of BRD4/FOXD3/miR-548d-3p axis determines BET inhibition resistance” (2020).
Active and inactive are the calls of the source.

Assays:
MDA-MB-231 [1] = assay: Effect on human BRD4-knockdown MDA-MB-231 cells assessed as miR-548d-3p expression at 1 uM by real-time PCR analysis; assay type: functional, cell-based
BT-549 [2] = assay: Antiproliferative activity in human RPS6KA2 expressed in JUND knock-down BT-549 cells assessed as inhibition of cell growth at 1 uM by CCK-8 assay; assay type: functional, cell-based
MDA-MB-231 [3] = assay: Effect on human MDA-MB-231 cells assessed as RSK3 protein expression at 1 uM for 24 hrs by Western blot analysis; assay type: functional, cell-based
Method in brief: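 Western blot for RSK3 in MDA-MB-231 and BT549 cells treated with DMSO or 1 μM for 0, 12 and 24 h. Antibody used at 1:1000.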

MDA-MB-231 [4] = assay: Effect on human MDA-MB-231 cells assessed as RSK3 […] expression at 1 uM for 24 hrs by Western blot analysis; assay type: functional, cell-based
BT-549 [5] = assay: Antiproliferative activity in human JUND-overexpressing BT-549 cells assessed as tumor sphere formation at 1 uM by Tumor sphere assay; assay type: functional, cell-based
MDA-MB-231 [6] = assay: Effect on human JUND-overexpressing MDA-MB-231 cells assessed as RSK3 protein expression at 1 uM by Western blot analysis; assay type: functional, cell-based
Method in brief: (§1)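 RSK3 and JunD were probed by western blot in JUND-knockdown or JUND-overexpressing stable clones and their controls, all selected with puromycin 1.0 μg/ml. Antibodies used at 1:1000.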

BT-549 [7] = assay: Effect on human JUND-overexpressing BT-549 cells assessed as RSK3 protein expression at 1 uM by Western blot analysis; assay type: functional, cell-based; method in brief: as §1
BT-549 [8] = assay: Antiproliferative activity in human JUND-knockdown BT-549 cells assessed as stronger tumor sphere formation at 1 uM by tumor sphere assay; assay type: functional, cell-based
MDA-MB-231 [9] = assay: Antiproliferative activity in human JUND-knockdown MDA-MB-231 cells assessed as stronger tumor sphere formation at 1 uM by tumor sphere assay; assay type: functional, cell-based
BT-549 [10] = assay: Effect on human RPS6KA2-knockdown BT-549 cells assessed as RSK3 protein expression at 1 uM by Western blot analysis; assay type: functional, cell-based
MDA-MB-231 [11] = assay: Effect on human JUND-knockdown MDA-MB-231 cells assessed as reduction of RSK3 protein expression at 1 uM by Western blot analysis; assay type: functional, cell-based; method in brief: as §1
MDA-MB-231 [12] = assay: Effect of human RSK3-overexpressing MDA-MB-231 cells assessed as suppression of tumour sphere formation at 1 uM by Tumour sphere assay; assay type: functional, cell-based
HEK-293T = assay: Effect on induction of RPS6KA2 transcription in human HEK293T cells transfected with RPS6KA2 assessed as luciferase activity at 1 uM for 6 hrs by Luciferase reporter assay; assay type: functional, cell-based
Method in brief: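 HEK293T were transfected with wild-type or mutant RPS6KA2 enhancer luciferase construct, ± JUND co-transfection (FuGene 6, 24 h). Cells then treated with DMSO or JQ1 1 μM for 6 h. Dual-luciferase activity expressed as fold over vector control; three experiments in triplicate.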

BT-549 [13] = assay: Induction of apoptosis in human RPS6KA2-knockdown BT-549 cells at 1 uM by FACS assay; assay type: functional, cell-based
Method in brief: (§2)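 Stable clones (vector, RSK3-overexpressing or RPS6KA2-knockdown) treated ± JQ1 1 μM. Cells washed twice in PBS, resuspended at 1 × 10^6 cells/ml in binding buffer, stained with Annexin V-FITC and propidium iodide for 10 min at room temperature in the dark, then read by flow cytometry. Three independent experiments; one-way ANOVA.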

BT-549 [14] = assay: Effect on human RPS6KA2-knockdown BT-549 cells assessed as inhibition tumor sphere formation at 1 uM by Tumor sphere assay; assay type: functional, cell-based
MDA-MB-231 [15] = assay: Antitumor activity against human MDA-MB-231 cells xenografted in BALB/c nude mouse assessed as reduction in tumor weight at 35 mg/kg/day, sc administered every 2 days; assay type: functional, organism-based; conditions: time 2.0 day
Method in brief: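 Female BALB/c nude mice aged 4–6 weeks received 1 × 10^6 MDA-MB-231 control or knockdown cells subcutaneously, n = 7 per group. Dosing at 35 mg/kg every 2 days began at an average tumour volume of 90 mm3. Tumours were weighed after 25 days.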

BT-549 [16] = assay: Effect on induction of RPS6KA2 transcription in human BT-549 cells assessed as JunD protein expression at 1 uM for 24 hrs by Western blot analysis; assay type: functional, cell-based
MDA-MB-231 [17] = assay: Effect on human MDA-MB-231 cells assessed as JunD protein expression in the presence of miR-548d-3p at 1 uM by Western blot analysis; assay type: functional, cell-based
MDA-MB-231 [18] = assay: Effect on human BRD4-knockdown MDA-MB-231 assessed as decreased luciferase activity at 1 uM for 6 hrs by Luciferase reporter assay; assay type: functional, cell-based
BT-549 [19] = assay: Antiproliferative activity in human BT-549 cells assessed as cell growth in the presence of osimertinib at 1 uM by CellTiter-Glo luminescent cell viability assay; assay type: functional, cell-based
Method in brief: (§3)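 BLBC cells seeded at 3000/well, adhered overnight, then exposed to JQ1 (1 μM) with or without an EGFR inhibitor (1 μM) for 48 h; control and RPS6KA2-shRNA clones tested. Viability by CellTiter-Glo luminescence, background-subtracted and normalized to DMSO-treated control; triplicates, mean ± SD, one-way ANOVA against JQ1 alone.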

BT-549 [20] = assay: Antiproliferative activity in human BT-549 cells assessed as cell growth in the presence of AZ5104 at 1 uM by CellTiter-Glo luminescent cell viability assay; assay type: functional, cell-based; method in brief: as §3
BT-549 [21] = assay: Antiproliferative activity in human BT-549 cells assessed as cell growth in the presence of EAI045 at 1 uM by CellTiter-Glo luminescent cell viability assay; assay type: functional, cell-based; method in brief: as §3
MDA-MB-231 [22] = assay: Antiproliferative activity in human MDA-MB-231 cells assessed as cell growth in the presence of erlotinib at 1 uM by CellTiter-Glo luminescent cell viability assay; assay type: functional, cell-based; method in brief: as §3
BT-549 [23] = assay: Antiproliferative activity in human RPS6KA2-knockdown BT-549 cells assessed as cell growth at 1 uM by CCK-8 assay; assay type: functional, cell-based
BT-549 [24] = assay: Antiproliferative activity in human JunD-overexpressing BT-549 cells assessed as cell growth in the presence of osimertinib at 1 uM by CCK-8 assay; assay type: functional, cell-based
MDA-MB-231 [25] = assay: Antitumor activity against human MDA-MB-231 cells xenografted in BALB/c nude mouse model assessed as reduction of tumor size in the presence of osimertinib at 35 mg/kg/day, sc administered every 2 days for 30 days; assay type: functional, organism-based; conditions: time 30.0 day
Method in brief: (§4)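 MDA-MB-231 xenografts used 1 × 10^6 cells injected subcutaneously into female BALB/c nude mice (4–6 weeks). Animals were split into four groups (n = 7) at ~100 mm3: vehicle, osimertinib 10 mg/kg, 35 mg/kg agent, or the combination, each given every 2 days. Volume was measured by calliper as length × width²/2; tumours were weighed at end.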

MDA-MB-231 [26] = assay: Antitumor activity against human MDA-MB-231 cells xenografted in BALB/c nude mouse model assessed as reduction of tumor weight in the presence of osimertinib at 35 mg/kg/day, sc administered every 2 days for 30 days; assay type: functional, organism-based; conditions: time 30.0 day; method in brief: as §4
BT-549 [27] = assay: Antiproliferative activity in human RPS6KA2-knockdown BT-549 cells assessed as inhibited cell growth at 1 uM for 48 hrs by CCK-8 assay; assay type: functional, cell-based
MDA-MB-231 [28] = assay: Induction of apoptosis in human MDA-MB-231 cells expressing vector control assessed as early apoptotic cells at 1 uM by Annexin V-FITC flow cytometric analysis (reference value: 4.02%); assay type: functional; method in brief: as §2

Measured: Activity

Cc1sc2c(c1C)C(c1ccc(Cl)cc1)=N[C@@H](CC(=O)OC(C)(C)C)c1nnc(C)n1-2
16.3%: MDA-MB-231 [28]
active: MDA-MB-231 [1] | BT-549 [2] | MDA-MB-231 [3] | MDA-MB-231 [4] | BT-549 [5] | MDA-MB-231 [6] | BT-549 [7] | BT-549 [8] | MDA-MB-231 [9] | BT-549 [10] | MDA-MB-231 [11] | MDA-MB-231 [12] | HEK-293T | BT-549 [13] | BT-549 [14] | MDA-MB-231 [15] | BT-549 [16] | MDA-MB-231 [17] | MDA-MB-231 [18] | BT-549 [19] | BT-549 [20] | BT-549 [21] | MDA-MB-231 [22] | BT-549 [23] | BT-549 [24] | MDA-MB-231 [25] | MDA-MB-231 [26] | BT-549 [27]
